From ChEMBL document CHEMBL4513216, “Probing the Open Global Health Chemical Diversity Library for Multistage-Active Starting Points for Next-Generation Antimalarials” (ACS Infect Dis, 2020)

Experiment: Toxicity liver stage against HepG2, at 10uM
Format: cell-based
Design: test concentration 10 uM, cell line HepG2-A16-CD81EGFP
Settings: human, HepG2-A16-CD81EGFP cells; read-out: INHIBITION
Summary of the method: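 Uninfected HepG2-A16-CD81EGFP cells, 3 × 10^3 per well, 1536-well, plated on prespotted compound at 10 μM final, parasite-free screening media added to match infected plates; puromycin 10 μM positive, DMSO 0.5% negative; run in parallel with 48 h PbLuc assay at 37 °C, 5% CO2; viability by CellTiter-Glo luminescence, normalized to controls.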

Structure (SMILES) | cytotoxicity at 10 µM [%]
CS(=O)(=O)N1CCC(CNC(=O)c2cnccn2)CC1 | 0.503
Cc1ccc(NC(=O)c2cnc(N3CCN(C)CC3)nc2C)cc1C | -7.8
O=c1[nH]cc(Nc2ccccc2)c(=O)[nH]1 | 15.6
COC1(CNC(=O)c2ccc(Cl)c(Cl)c2)CCSC1 (configuration not stated) | 2.05
c1cnc(NCc2n[nH]c3c2CCN(Cc2ccncc2)C3)nc1 | -3.83
Cc1cnc(N2CCC3(CC2)C(c2ccccc2)CC(=O)N3C)nc1 (configuration not stated) | -4.35
CCN1C(=O)CCCC12CCCN(C(=O)c1ccoc1)C2 (configuration not stated) | -5.83
CC(C)Nc1ncnc2c1CCNCC2 | -1.43
Cc1cnc(N2C(=O)CSC2c2cccs2)s1 (configuration not stated) | 0.847
Cc1cccc(N(C)Cc2cc(=O)n3oc(C)cc3n2)c1 | 0.14
CN1CCCC1c1ccc(N2CCOCC2)cn1 (configuration not stated) | -2.21
CC(=O)N1CCC(c2nccnc2-c2ccc(F)cc2)CC1 | -2.22
CN1CCN(Cc2cscn2)CC(C(=O)N(C)C)C1 (configuration not stated) | -5.61
COc1ccc(Cc2cccc(C3CCN(C)CC3)n2)cc1 | 0.153
CC(C)C(C(N)=O)c1cccc(Cl)c1 (configuration not stated) | 3.82
O=C(NCC(O)Cc1ccccc1)c1ccc2[nH]c(=O)[nH]c2c1 (configuration not stated) | 4.14
Cc1cc(C)nc(NC2CCN(CCOC(C)C)CC2)n1 | -10.8
CCN1CCN2CCCN(S(=O)(=O)c3ccc(C)cc3C)C2C1=O (configuration not stated) | 0.515
Cc1cc(C)n(C2CCCN(C(=O)CN(C)c3cnccn3)C2)n1 (configuration not stated) | 3.36
N#CCCN(Cc1ccco1)C(=O)CCCNC(=O)c1ccccc1 | 8.15
CCCn1nnnc1COC(=O)C1Cc2cc(Cl)ccc2O1 (configuration not stated) | -5.68

Structure (SMILES) | cytotoxicity at 10 µM [%]
Cc1ccc(CNC(=O)NCc2nccn2C)c(OC(C)(C)C)c1 | 2.66
Cn1cc(N2CCCC(Nc3ccc4c(c3)CCCO4)C2=O)cn1 (configuration not stated) | -6.79
COC(=O)CCN(CC1CCOC1)C1CC1 (configuration not stated) | -9.66
Cn1ccnc1COc1ccc(NC(=O)C2CCCO2)cc1 (configuration not stated) | -14.9
CN(Cc1cccs1)C(=O)c1ccc(N2CCOCC2)c(F)c1 | -5.56
CCNC(=O)NC(=O)CNC1(c2noc(C)n2)CCCC1 | 20.6
Cc1nc(C)n(CC2CCCN2CC(=O)NCCc2cccs2)n1 (configuration not stated) | -0.749
Cc1nc(N2CCN(C(=O)NCc3cscn3)CC2)sc1C | -11.3
O=C(NCCCn1ccnc1)Nc1ccn(CCc2ccccn2)n1 | -0.386
CCc1nc(C2CCCN(c3nccc(C)n3)C2)no1 (configuration not stated) | -2.69
COCCCNS(=O)(=O)c1cc(Br)sc1C | -6.14
CN(C(=O)CN1CCCc2cc(F)cc(F)c21)c1ccccc1 | 14.2
CN(Cc1ccc([S+](C)[O-])cc1)c1ccc(Br)cn1 (configuration not stated) | 11.8
CN(Cc1cc2c(cc1OC(F)F)OCO2)Cc1nccn1C | -1.21
CS(=O)(=O)N1CCO[C@@H]2CN(C(=O)N3CCCC3)CC[C@@H]2C1 | -101
Cc1ccc(CNCC2Cn3nncc3CO2)o1 (configuration not stated) | -113
Cc1cc(C(=O)N2CCc3ncc(CN4CCCCC4)n3CC2)no1 | -100
Cc1nc(CN2C(=O)CC[C@@H]3[C@H]2CCN3C(=O)C2CCOCC2)cs1 | -81.3
CCOCC(=O)N1CC[C@@H]2O[C@@H](C)C[C@H]2C1 | -69.2
CCN(Cc1nccn1C)C(=O)c1ccc(NCc2ccc(C)o2)nc1 | 9.78
O=C(CCC1CCN(C(=O)c2csnn2)CC1)NCc1cccc(Cl)c1 | -4.55

Structure (SMILES) | cytotoxicity at 10 µM [%]
CC(C)N1CCC(C(=O)N2CCN(c3cccc(C(=O)O)c3)CC2)CC1 | 6.4
CCOCCn1nc(C)cc1C(=O)N1CC[C@](O)(CC)[C@H](O)C1 | -3
CCn1ccnc1C1CCCN(c2nccc3ccccc23)C1 (configuration not stated) | -2.74
Cc1c(C(C)NC2CSCCSC2)cnn1-c1ccc(F)cc1F (configuration not stated) | -11.1
COc1ccc2c(C)c(C(=O)NCCCc3csc(N)n3)oc2c1 | 2.58
Cc1nc(-c2cccc(N3CCC(N4CCCC(C#N)C4)CC3)c2)cs1 (configuration not stated) | 6.22
CCc1cc(N(C)CCc2noc(C)n2)nc(N2CCOCC2)n1 | 4.12
CC(C)CN(Cc1ccc(O)c(C(=O)O)c1)Cc1ccccn1 | 8.5
CCC(OC)C(=O)NCc1cc2n(n1)CCCN(C1CCCCC1)C2 (configuration not stated) | 5.3
CSc1ccc(C(C(=O)O)N2CCC(C(=O)N3CCCC3)CC2)cc1 (configuration not stated) | -3.45
Cc1cccnc1NCCNc1cc(C(C)C)nc2ccnn12 | -5.29
CCn1ccnc1C1CCN(Cc2c(F)cccc2F)CC1 | -6.82
CCn1c(Cn2cncn2)nnc1C1CCN(CCN)CC1 | -0.111
CSc1ccc(CN(CCO)Cc2nccn2C)cc1 | 4.98
CN(C)C[C@@H]1CN(C(=O)c2cc(-c3ccccc3)n[nH]2)C[C@@H]1CO | -19.9
CCC(C)N(Cc1sccc1C)C(=O)c1cc(N)ccn1 (configuration not stated) | 9.8
O=C1NCC2(CCCN(Cc3ccc(Cl)s3)C2)Oc2ccccc21 (configuration not stated) | 8.69
CO[C@@H]1CC[C@@H](N(C)C(=O)COc2ccc(F)cc2)[C@H]1O | 8.47
Cn1cnc2c1CCN(Cc1noc(-c3ccccc3)n1)C2 | -1.96
O=C(O)c1cc(S(=O)(=O)Nc2cc(F)ccc2F)cc2c1OCCO2 | -7.42
CS(=O)(=O)CCC(=O)Nc1cnn(-c2ccccc2Cl)c1 | -6.66

Structure (SMILES) | cytotoxicity at 10 µM [%]
Cc1nn(CC(C)C)c(N(C)C)c1CNCc1cccnc1N(C)C | -7.71
O=C(NS(=O)(=O)c1ccc2c(c1)OCCO2)c1ccc(Br)cc1F | 0.553
Cc1nc(CN2CCOC(CNc3cccnn3)C2)oc1C (configuration not stated) | -7.94
COC(=O)c1cccn1C1CCN(CC(=O)NC2CCCCC2)CC1 | -8.21
Cc1ccc(C)c(CSc2nnc(C(N)Cc3ccccc3)o2)c1 (configuration not stated) | -0.431
O=C(c1cccnc1N1CCN(CCO)CC1)N1CCCC1 | -1.32
CCN(C)c1ncnc2c1CCN(S(=O)(=O)c1ccccc1)CC2 | -106
CN(C)Cc1cnc2n1CCN(C(=O)NC1CCCC1)CC2 | -3.77
CC(C)OCCCN(Cc1ccncc1)Cc1cccc(F)c1 | -15.6
CN(Cc1cn2c(n1)CN(Cc1nccs1)CC2)Cc1ccco1 | -77.2
OCCOCc1nnn2c1CN(c1ncccn1)CCC2 | -10.5
CN(C)C(=O)N[C@H]1CN(C2CCOCC2)[C@@H]2CCCO[C@H]12 | -1.86
c1ccc(NC[C@@H]2CCC[C@@H]3CN(Cc4cc[nH]n4)C[C@@H]32)nc1 | -111
Cc1noc([C@H]2C[C@H]3OCC[C@H]3N(Cc3cccs3)C2)n1 | -96.3
Cc1nc(C)c(C(C)NCc2cnc(N3CCOCC3)nc2)s1 (configuration not stated) | -4.76
CC(C)=CCN1C(=O)[C@@H]2CC[C@H]1CN(C(=O)CCc1n[nH]c(C)c1C)C2 | 5.54
NC(=O)c1cccnc1N1C[C@H]2CC[C@@H](C1)N(Cc1ccccn1)C2=O | 7.94
CC(C)NC(=O)N1C[C@@H]2C[C@H](C(=O)N3CCCC3)[C@H](C1)O2 | -101
CN(C)S(=O)(=O)N1C[C@@H]2C[C@H](C(=O)Nc3cccnc3)[C@H](C1)O2 | -71.7
